Data: PubChem BioAssay AID489030 (Sanford-Burnham Center for Chemical Genomics, 2010)
The whole screen tested about 330,000 compounds, of which about 2,400 (0.73%) were called active. Only a selection was taken, and actives are over-represented in it overall. Values without a mark were called inactive. Rule for the calls: active = inhibition of at least 40% at 20 µM; inactive = the rest.

biological target: Apoptotic protease-activating factor 1 (Homo sapiens) (UniProt O14727); assay: blockers of Apaf-1-driven caspase-3 activation – biochemical, DEVD-Rh110 fluorescence, uHTS, primary screen (AID 489030); conditions: reconstituted apoptosome caspase-3 activity, at 20 µM, stronger effect = higher value;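 note: plate controls were DMSO wells for no effect and DEVD-CHO caspase inhibitor wells for full effect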
Sequence (O14727 whole entry, looked up): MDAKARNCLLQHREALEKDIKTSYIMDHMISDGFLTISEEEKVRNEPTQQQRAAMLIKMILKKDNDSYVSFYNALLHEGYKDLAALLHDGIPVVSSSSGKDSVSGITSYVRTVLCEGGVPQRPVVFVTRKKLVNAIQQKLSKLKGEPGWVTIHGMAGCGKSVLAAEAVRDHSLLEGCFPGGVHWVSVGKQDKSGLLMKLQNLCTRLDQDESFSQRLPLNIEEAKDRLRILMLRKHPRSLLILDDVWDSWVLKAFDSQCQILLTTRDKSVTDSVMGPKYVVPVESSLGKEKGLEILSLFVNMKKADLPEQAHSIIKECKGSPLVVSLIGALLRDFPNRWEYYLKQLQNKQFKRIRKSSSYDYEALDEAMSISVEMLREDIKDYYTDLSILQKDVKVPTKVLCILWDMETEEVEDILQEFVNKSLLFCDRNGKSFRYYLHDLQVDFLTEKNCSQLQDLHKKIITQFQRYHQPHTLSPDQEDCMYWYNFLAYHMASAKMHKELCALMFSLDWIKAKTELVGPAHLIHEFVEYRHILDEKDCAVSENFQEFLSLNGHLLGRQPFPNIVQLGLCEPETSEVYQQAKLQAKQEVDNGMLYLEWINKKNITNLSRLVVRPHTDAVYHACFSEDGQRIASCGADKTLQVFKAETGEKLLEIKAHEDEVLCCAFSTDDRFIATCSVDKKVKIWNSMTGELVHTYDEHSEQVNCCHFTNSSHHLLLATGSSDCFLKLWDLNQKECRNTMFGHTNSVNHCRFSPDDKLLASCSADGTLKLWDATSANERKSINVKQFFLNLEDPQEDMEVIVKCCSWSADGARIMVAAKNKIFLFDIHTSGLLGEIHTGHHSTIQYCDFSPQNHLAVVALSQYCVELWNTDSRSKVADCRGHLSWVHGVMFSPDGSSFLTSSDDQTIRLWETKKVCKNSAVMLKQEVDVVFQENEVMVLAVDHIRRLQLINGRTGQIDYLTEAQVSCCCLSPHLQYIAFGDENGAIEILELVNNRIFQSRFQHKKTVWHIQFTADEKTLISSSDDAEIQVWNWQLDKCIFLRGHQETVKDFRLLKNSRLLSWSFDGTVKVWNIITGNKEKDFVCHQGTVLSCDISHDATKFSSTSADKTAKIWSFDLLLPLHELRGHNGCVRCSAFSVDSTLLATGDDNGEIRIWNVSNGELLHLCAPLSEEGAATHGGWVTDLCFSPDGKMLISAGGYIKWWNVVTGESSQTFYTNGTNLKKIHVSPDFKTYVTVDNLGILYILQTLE
Outline: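 Material: reconstituted apoptosome with Apaf-1, cytochrome c, caspase-9, procaspase-3, dATP / Buffer or medium: pH 7.5 Hepes buffer with CHAPS, BSA, DTT / Also added: cytochrome c with DEVD-Rh110 / Schedule: compound with Apaf-1, dATP, procaspase-3 30 min, then 50 min reaction, room temperature / Technique: rhodamine 110 fluorescence at Ex 480/Em 540 nm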

| Compound | inhibition |
| --- | --- |
| Cc1noc(C)c1CSc1nnc2ccc3ccccc3n12 | -5% |
| COc1ccc(NS(=O)(=O)c2cccc3nsnc23)cc1Cl | -0.325% |
| CC(C)c1ccccc1OCC(O)CN(CC(O)COc1cccc2ccccc12)C(C)C (configuration not stated) | 57.3% (active) |
| C#CCOCCOCCOCCNc1nc(N2CCN(C(=O)[C@H](CCCCN)n3cc(CCC(=O)O)nn3)CC2)nc(N2CCN(C(=O)[C@H](CCCCN)n3cc(CC(C)O)nn3)CC2)n1 (some centres not stated) | -2.94% |
| Cc1[nH][nH]c(=O)c1C(c1ccc(-c2ccc(Cl)cc2)o1)c1c(C)[nH][nH]c1=O | 85.8% (active) |
| Cc1nn2c(NCCN(C)C)c3c(nc2c1-c1ccccc1)CCC3 | 1.66% |
| CCN1C[C@@H]2[C@@H]3C(=O)N(Cc4ccccc4)C(=O)[C@@H]3[C@](Cc3ccccc3)(C(=O)OC)N2C1=NC1CCCCC1 | 41.2% (active) |
| c1ccc(C2CNCc3c2ccc2ccccc32)cc1 (configuration not stated) | 13.6% |
| COc1cccc2sc3cc(NCC[C@@H]4CCCN4C)ccc3c(=O)c12 | 39.7% |
| CN1C(=O)/C(=C/c2ccco2)SC1=Nc1cccc(C(=O)O)c1 | 20% |
| O=c1nc(N/N=C/c2ccco2)cn[nH]1 | 2.62% |
| CC(C)CC(=O)N1CCN(Cc2ccccc2Br)CC1 | 8.5% |
| COc1ccc(-c2nc(N)sc2C2(O)C(=O)Nc3c(Br)cc(F)cc32)cc1OC (configuration not stated) | 3.73% |
| ON=C1/C(=N\O)CC2(C/C1=N/O)OCCO2 | -16% |
| CC(C)CNC(=O)/C=C/C(=O)O | -2.85% |
| CCc1ccc(/C=N/NC(=O)c2nnn(-c3nonc3N)c2CN2CCc3ccccc32)cc1 | 8.04% |
| C#CCOCCOCCOCCNc1nc(N2CCN(C(=O)CCCCCCCCCCNC(=O)[C@H](CCCCN)n3cc(C)nn3)CC2)nc(N2CCN(C(=O)CCCCCCCCCCNC(=O)[C@H](CO)n3cc(CCCSC)nn3)CC2)n1 | 59.7% (active) |
| Cc1cc(N=Nc2ccc3ccccc3c2)ccc1O | 4.6% |
| N=c1ccn(CC(=O)NC(N)=O)c2ccccc12 | -8.89% |
| COc1ccc(NC(=O)CN(Cc2ccccc2)S(C)(=O)=O)cc1OC | 40.8% (active) |
| CCCCN(C(=O)C1=NN(c2cc(C)ccc2C)C(=O)CC1)c1c(N)n(CCC)c(=O)[nH]c1=O | -17% |

| Compound | inhibition |
| --- | --- |
| O=C1C(Cl)=C(N2CCOCC2)C(=O)N1c1ccccc1 | -17.1% |
| COc1ccc2sc(-c3ccccc3OC)c(-c3ccc(OCCN4CCCC4)cc3)c2c1 | 73.4% (active) |
| O=C(CO/N=C/c1ccccc1OC(F)F)NC1CCCC1 | 0.277% |
| CCC(CO)Oc1cc(NC(=O)c2ccc(Cl)cc2)c2ncn(C(C)C)c2c1 (configuration not stated) | 11.6% |
| Cc1nn(C)cc1N1C(=O)c2cccc3c(N)ccc(c23)C1=O | 12.4% |
| CC(OC(=O)c1ccc(NS(=O)(=O)c2ccc3[nH]c(=O)[nH]c3c2)cc1)C(=O)Nc1cccc(Cl)c1Cl (configuration not stated) | 14% |
| CCN1C(=O)N[C@@H](CCc2ccccc2)C(C(=O)OC)=C1C | 17.6% |
| CC(C)OCCCNC(=O)CN1C(=O)/C(=C/c2ccccc2F)Oc2ccccc21 | 11% |
| Cc1ccc(-c2cccc([C@H]3[C@@H]4C=CC[C@@H](C)[C@@H]4C(=O)N3Cc3ccccc3)c2)cc1 | 19.9% |
| CN(C)CCCN(Cc1cc2cc3c(cc2[nH]c1=O)OCCO3)C(=O)NC1CCCCC1 | 2.55% |
| O=C(CCC(=O)c1ccccc1)NCc1cccc(C(F)(F)F)c1 | 6.79% |
| Cc1ccc(S(=O)(=O)N2CCN(C(=O)Cn3c(=O)cnc4ccccc43)CC2)c(C)c1 | -0.646% |
| O=C(NCC1CC1)c1onc(CSc2ccccc2)c1C(=O)NCC1CC1 | 14.7% |
| COC(=O)c1ccccc1NC(=O)CN(Cc1ccc(Cl)cc1)S(C)(=O)=O | -4.4% |
| O=C(NCc1ccccn1)c1ccc2nc(-c3ccco3)c(-c3ccco3)nc2c1 | 60.6% (active) |
| CCn1c(CN2C(=O)CSc3ccccc32)n[nH]c1=S | -18.9% |
| CC1=NN(c2ccc(Cl)c(C(=O)O)c2)C(=O)/C1=C/c1ccc(-c2ccccc2[N+](=O)[O-])o1 | 42.9% (active) |
| Cc1ccsc1/C=N/NC(=O)Cc1cc(=O)[nH][nH]1 | 58.3% (active) |
| C=C(C)CSc1nc(N)c2c3c(sc2n1)CCC3 | -16.8% |
| CCN(c1ccc2c(c1)OCO2)S(=O)(=O)c1cc(Br)cc2c1N(C(=O)C1CC1)CC2 | 21.5% |
| O=C(Cc1cc(=O)[nH][nH]1)N/N=C/c1ccccc1[N+](=O)[O-] | 40.8% (active) |

| Compound | inhibition |
| --- | --- |
| CCOc1ccc(N(CC(=O)NCCc2ccc(OC)cc2)S(C)(=O)=O)cc1 | 5.5% |
| O=C(NCCCN1CCOCC1)c1ccccc1NS(=O)(=O)c1ccc(F)cc1 | -4.73% |
| O=C(CCCN1CCc2[nH]c3ccc(F)cc3c2C1)c1ccc(F)cc1 | 65% (active) |
| CCCCc1nc2cc(C(=O)N3CCCCC3CCO)ccc2o1 (configuration not stated) | 5.2% |
| CC1CC(=O)Nc2ccccc2N1S(=O)(=O)c1cccs1 (configuration not stated) | -4.75% |
| O=C1COc2ccc(S(=O)(=O)Nc3ccc(OC(F)(F)F)cc3)cc2N1 | 11.8% |
| CC(=O)OCC(COC(C)=O)OC(C)=O | 6.7% |
| CC(C)(C)NC(=O)CSC(=Nc1ccccc1F)NC#N | -0.507% |
| O=C1CCNCCN1[C@H](CO)Cc1ccccc1 | -9.83% |
| COc1ccc(S(=O)(=O)N(C)C)cc1NC(=O)CSc1ncccn1 | -1.98% |
| OCCn1c(-c2ccccc2)csc1=Nc1ccccc1 | 16.7% |
| Cc1noc(C)c1S(=O)(=O)N(C)C[C@H]1Oc2ccc(NC(=O)C3CCCCC3)cc2C(=O)N([C@H](C)CO)C[C@@H]1C | 1.34% |
| Cc1ccc(C)c2c1cc(C)c1nnc(SCC(=O)Nc3cccc(C(=O)O)c3)n12 | -9.82% |
| CCC(=O)NCc1cc(-c2nn(C)c(=O)c3ccccc23)ccc1OC | -10.9% |
| O=c1cc(N2CCCCC2)c(-c2ccccc2)nn1Cc1cccc(F)c1 | 44% (active) |
| Cc1cccc(OCC(=O)NC2CC(C)(C)NC(C)(C)C2)c1 | 0.115% |
| Nc1nc(NCC(=O)O)nc(N2CCCCCC2)c1[N+](=O)[O-] | -0.54% |
| CCOc1cc(-c2nc3cc(C)ccn3c2NCC2CCCO2)ccc1O (configuration not stated) | 9.28% |
| O=C(/C=C/c1ccc([N+](=O)[O-])cc1)NCCSCc1ccco1 | -3.53% |
| COc1cc(CC(=O)N/N=C/c2ccccc2)c([N+](=O)[O-])cc1OC | 8.78% |
